What was measured:
[1] = system: Mycolicibacterium smegmatis; assay: Antibacterial activity against Mycobacterium smegmatis MC2 155 ATCC 700084 measured after 72 hrs by serial dilution method; type: functional
[2] = system: Mycolicibacterium smegmatis; assay: Bactericidal activity against Mycobacterium smegmatis MC2 155 ATCC 700084 at >200 ug/ml measured after 6 and 24 hrs by serial dilution method relative to control; type: functional
Summary of the method: (§1)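 Bacteria were exposed to test compound over a range of µg/ml concentrations. Viable bacteria were counted by colony forming unit (CFU) assay at set time points (6 h and 24 h for M. smegmatis and S. aureus strains), and untreated bacteria served as the control. Percentage of population killed was calculated relative to the untreated control. Values are means ± S.D of three independent trials.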

[3] = system: Pseudomonas aeruginosa; assay: Bactericidal activity against Pseudomonas aeruginosa PAO1 ATCC 15692 at >300 ug/ml measured after 1 and 3 hrs by serial dilution method relative to control; type: functional
[4] = system: Staphylococcus aureus; assay: Bactericidal activity against Staphylococcus aureus ATCC 25923 at 50 ug/ml measured after 24 hrs by serial dilution method relative to control; type: functional
[5] = system: Staphylococcus aureus; assay: Bactericidal activity against methicillin-resistant Staphylococcus aureus ATCC 43300 at 50 ug/ml measured after 6 hrs by serial dilution method relative to control; type: functional; summary of the method: as §1
[6] = system: Mycolicibacterium smegmatis; assay: Antibacterial activity against Mycobacterium smegmatis MC2 155 ATCC 700084 assessed as colony forming units at 10 ug/ml measured after 6 hrs by serial dilution method (reference value: 70 +/- 1.73 10^3CFU); type: functional; summary of the method: as §1
[7] = system: Mycolicibacterium smegmatis; assay: Antibacterial activity against Mycobacterium smegmatis MC2 155 ATCC 700084 assessed as colony forming units at 100 ug/ml measured after 6 hrs by serial dilution method (reference value: 70 +/- 1.73 10^3CFU); type: functional; summary of the method: as §1
[8] = system: Mycolicibacterium smegmatis; assay: Antibacterial activity against Mycobacterium smegmatis MC2 155 ATCC 700084 assessed as colony forming units at 200 ug/ml measured after 6 hrs by serial dilution method (reference value: 70 +/- 1.73 10^3CFU); type: functional; summary of the method: as §1
[9] = system: Mycolicibacterium smegmatis; assay: Antibacterial activity against Mycobacterium smegmatis MC2 155 ATCC 700084 assessed as colony forming units at 300 ug/ml measured after 6 hrs by serial dilution method (reference value: 70 +/- 1.73 10^3CFU); type: functional; summary of the method: as §1
[10] = system: Mycolicibacterium smegmatis; assay: Antibacterial activity against Mycobacterium smegmatis MC2 155 ATCC 700084 assessed as colony forming units at 500 ug/ml measured after 6 hrs by serial dilution method (reference value: 70 +/- 1.73 10^3CFU); type: functional; summary of the method: as §1
[11] = system: Mycolicibacterium smegmatis; assay: Antibacterial activity against Mycobacterium smegmatis MC2 155 ATCC 700084 assessed as colony forming units at 1 ug/ml measured after 24 hrs by serial dilution method (reference value: 84 +/- 4.35 10^3CFU); type: functional; summary of the method: as §1
[12] = system: Mycolicibacterium smegmatis; assay: Antibacterial activity against Mycobacterium smegmatis MC2 155 ATCC 700084 assessed as colony forming units at 100 ug/ml measured after 24 hrs by serial dilution method (reference value: 84 +/- 4.35 10^3CFU); type: functional; summary of the method: as §1
[13] = system: Mycolicibacterium smegmatis; assay: Antibacterial activity against Mycobacterium smegmatis MC2 155 ATCC 700084 assessed as colony forming units at 300 ug/ml measured after 24 hrs by serial dilution method (reference value: 84 +/- 4.35 10^3CFU); type: functional; summary of the method: as §1
[14] = system: Pseudomonas aeruginosa; assay: Antibacterial activity against Pseudomonas aeruginosa PAO1 ATCC 15692 assessed as colony forming units at 1 ug/ml measured after 1 hr by serial dilution method (reference value: 85.33 +/- 4.04 10^8CFU); type: functional
[15] = system: Pseudomonas aeruginosa; assay: Antibacterial activity against Pseudomonas aeruginosa PAO1 ATCC 15692 assessed as colony forming units at 50 ug/ml measured after 1 hr by serial dilution method (reference value: 85.33 +/- 4.04 10^8CFU); type: functional
[16] = system: Pseudomonas aeruginosa; assay: Antibacterial activity against Pseudomonas aeruginosa PAO1 ATCC 15692 assessed as colony forming units at 100 ug/ml measured after 1 hr by serial dilution method (reference value: 85.33 +/- 4.04 10^8CFU); type: functional
[17] = system: Pseudomonas aeruginosa; assay: Antibacterial activity against Pseudomonas aeruginosa PAO1 ATCC 15692 assessed as colony forming units at 200 ug/ml measured after 1 hr by serial dilution method (reference value: 85.33 +/- 4.04 10^8CFU); type: functional
[18] = system: Pseudomonas aeruginosa; assay: Antibacterial activity against Pseudomonas aeruginosa PAO1 ATCC 15692 assessed as colony forming units at 100 ug/ml measured after 3 hr by serial dilution method (reference value: 141.66 +/- 7.5 10^8CFU); type: functional
[19] = system: Staphylococcus aureus; assay: Antibacterial activity against Staphylococcus aureus ATCC 25923 assessed as colony forming units at 1 ug/ml measured after 6 hrs by serial dilution method (reference value: 65.66 +/- 3.51 10^6CFU); type: functional
[20] = system: Staphylococcus aureus; assay: Antibacterial activity against Staphylococcus aureus ATCC 25923 assessed as colony forming units at 50 ug/ml measured after 6 hrs by serial dilution method (reference value: 65.66 +/- 3.51 10^6CFU); type: functional
[21] = system: Staphylococcus aureus; assay: Antibacterial activity against Staphylococcus aureus ATCC 25923 assessed as colony forming units at 100 ug/ml measured after 6 hrs by serial dilution method (reference value: 65.66 +/- 3.51 10^6CFU); type: functional
[22] = system: Staphylococcus aureus; assay: Antibacterial activity against Staphylococcus aureus ATCC 25923 assessed as colony forming units at 50 ug/ml measured after 24 hrs by serial dilution method (reference value: 77.66 +/- 5.13 10^6CFU); type: functional
[23] = system: Staphylococcus aureus; assay: Antibacterial activity against Staphylococcus aureus ATCC 25923 assessed as colony forming units at 100 ug/ml measured after 24 hrs by serial dilution method (reference value: 77.66 +/- 5.13 10^6CFU); type: functional
[24] = system: Staphylococcus aureus; assay: Antibacterial activity against Staphylococcus aureus ATCC 25923 assessed as colony forming units at 500 ug/ml measured after 24 hrs by serial dilution method (reference value: 77.66 +/- 5.13 10^6CFU); type: functional
[25] = system: Staphylococcus aureus; assay: Antibacterial activity against methicillin-resistant Staphylococcus aureus ATCC 43300 assessed as colony forming units at 1 ug/ml measured after 6 hrs by serial dilution method (reference value: 64.33 +/- 3.51 10^6CFU); type: functional; summary of the method: as §1
[26] = system: Staphylococcus aureus; assay: Antibacterial activity against methicillin-resistant Staphylococcus aureus ATCC 43300 assessed as colony forming units at 100 ug/ml measured after 6 hrs by serial dilution method (reference value: 64.33 +/- 3.51 10^6CFU); type: functional; summary of the method: as §1
[27] = system: Staphylococcus aureus; assay: Antibacterial activity against methicillin-resistant Staphylococcus aureus ATCC 43300 assessed as colony forming units at 1 ug/ml measured after 24 hrs by serial dilution method (reference value: 74 +/- 2 10^6CFU); type: functional; summary of the method: as §1
[28] = system: Staphylococcus aureus; assay: Antibacterial activity against methicillin-resistant Staphylococcus aureus ATCC 43300 assessed as colony forming units at 10 ug/ml measured after 24 hrs by serial dilution method (reference value: 74 +/- 2 10^6CFU); type: functional; summary of the method: as §1
[29] = system: Pseudomonas aeruginosa; assay: Antibacterial activity against Pseudomonas aeruginosa PAO1 ATCC 15692 measured after 1 to 3 hrs by serial dilution method

For Cc1ccc(O)c(NC(=O)/C=C/c2ccc(O)c(O)c2)c1, the Activity [1] was “Dose-dependent effect”, the Activity [2] was 100% and the Activity [3] was 100%. It also gave an Activity [4] of 89.6%, an Activity [5] of 57.5% and an Activity [6] of 42.66 ×10³ CFU. It also gave an Activity [7] of 14.33 ×10³ CFU, an Activity [8] of 6.33 ×10³ CFU and an Activity [9] of 0 ×10³ CFU. For the same compound, the Activity [10] was 0 ×10³ CFU, the Activity [11] was 62.66 ×10³ CFU and the Activity [12] was 36.33 ×10³ CFU. The Activity [13] was 0 ×10³ CFU, the Activity [14] was 62 ×10⁸ CFU and the Activity [15] was 43 ×10⁸ CFU. For the same compound, the Activity [16] was 23.33 ×10⁸ CFU, the Activity [17] was 14 ×10⁸ CFU and the Activity [18] was 69.66 ×10⁸ CFU. For the same compound, the Activity [19] was 26.33 ×10⁶ CFU, the Activity [20] was 13.66 ×10⁶ CFU and the Activity [21] was 14 ×10⁶ CFU. The Activity [22] was 8 ×10⁶ CFU, the Activity [23] was 0 ×10⁶ CFU and the Activity [24] was 0 ×10⁶ CFU. For the same compound, the Activity [25] was 61 ×10⁶ CFU, the Activity [26] was 20.33 ×10⁶ CFU and the Activity [27] was 54.33 ×10⁶ CFU. For the same compound, the Activity [28] was 41.33 ×10⁶ CFU and the Activity [29] was “Dose-dependent effect”.

O=C(/C=C/c1ccc(O)c(O)c1)Nc1ccccc1Nc1ccccc1 was tested, and the Activity [1] was “Dose-dependent effect”, the Activity [2] was 100% and the Activity [3] was 100%. It also gave an Activity [4] of 68.2%, an Activity [5] of 52.8% and an Activity [6] of 38.33 ×10³ CFU. The Activity [7] was 24.66 ×10³ CFU, the Activity [8] was 15 ×10³ CFU and the Activity [9] was 0 ×10³ CFU. It also gave an Activity [10] of 0 ×10³ CFU, an Activity [11] of 54 ×10³ CFU and an Activity [12] of 8 ×10³ CFU. The Activity [13] was 0 ×10³ CFU, the Activity [14] was 61 ×10⁸ CFU and the Activity [15] was 35 ×10⁸ CFU. It also gave an Activity [16] of 22.33 ×10⁸ CFU, an Activity [17] of 10.66 ×10⁸ CFU and an Activity [18] of 32.66 ×10⁸ CFU. It also gave an Activity [19] of 42 ×10⁶ CFU, an Activity [20] of 8.66 ×10⁶ CFU and an Activity [21] of 5 ×10⁶ CFU. For the same compound, the Activity [22] was 24.66 ×10⁶ CFU, the Activity [23] was 11.66 ×10⁶ CFU and the Activity [24] was 0 ×10⁶ CFU. It also gave an Activity [25] of 58 ×10⁶ CFU, an Activity [26] of 24.33 ×10⁶ CFU and an Activity [27] of 60 ×10⁶ CFU. The Activity [28] was 41.66 ×10⁶ CFU and the Activity [29] was “Dose-dependent effect”.

— ChEMBL document CHEMBL3868627, “Radical scavenging and antibacterial activity of caffemides against gram positive, gram negative and clinical drug resistance bacteria” (Bioorg Med Chem Lett, 2016)
